“And” between values parts separate entries of the source, which are not always exact repeats. Identical values can stand only once.
System: Fibroblast
Assay: Multiplex assay against human fibroblast
Assay type: toxicity, cell-based
Conditions: number of replicates 2
In short: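 Cells were classed with CellPathfinder machine-learning gating, first as Hoechst high-intensity objects or normal cells, then (normal cells) as healthy, pyknosed or fragmented nuclei, and finally (pyknosed cells) as mitotic or apoptotic. Staining of live cells at seeding used Hoechst33342, BioTracker Green Microtubule Cytoskeleton Dye, MitoTracker Red and Annexin V Alexa Fluor 680, with imaging on a CQ1 microscope at 37°C and 5% CO2 after compound addition. Tubulin, mitochondrial-mass and membrane-permeability phenotypes are per cents of healthy-nucleus cells.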

[1] = 12 h, 1 µM, compound concentration 1 uM
[2] = 12 h, 10 µM, compound concentration 10 uM
[3] = 24 h, 1 µM, compound concentration 1 uM
[4] = 24 h, 10 µM, compound concentration 10 uM
[5] = 48 h, 1 µM, compound concentration 1 uM
[6] = 48 h, 10 µM, compound concentration 10 uM

Cc1ccc2c(N)c(C(=O)NC3CCc4cc(N5CC6CCC(C5)N6)ccc4C3)sc2n1.O=CO (stereo unspecified)
Population Apoptotic (%) [1]: 50% and 54% | Population Fragmented Nuclei (%) [1]: 16% | Population Healthy Nuclei (%) [1]: 73% and 68% | Population Hoechst High Intensity Objects (%) [1]: 0% and 1% | Population Membrane Permeable-Phenotype (%) [1]: 2% | Population Mitochondria Different-Phenotype (%) [1]: 1% and 2% | Population Mitotic Cells (%) [1]: 50% and 45% | Population Normal (%) [1]: 99% and 98% | Population Pyknosed Nuclei (%) [1]: 10% and 15% | Population Tubulin-Different-Phenotype (%) [1]: 17% and 14% | Total Cell Count [1]: 232 and 283 | Population Apoptotic (%) [2]: 38% and 26% | Population Fragmented Nuclei (%) [2]: 16% and 24% | Population Healthy Nuclei (%) [2]: 53% and 55% | Population Hoechst High Intensity Objects (%) [2]: 3% and 5% | Population Membrane Permeable-Phenotype (%) [2]: 4% and 2% | Population Mitochondria Different-Phenotype (%) [2]: 3% and 1% | Population Mitotic Cells (%) [2]: 61% and 73% | Population Normal (%) [2]: 96% and 94% | Population Pyknosed Nuclei (%) [2]: 29% and 20% | Population Tubulin-Different-Phenotype (%) [2]: 23% and 22% | Total Cell Count [2]: 238 and 259 | Population Apoptotic (%) [3]: 46% and 52% | Population Fragmented Nuclei (%) [3]: 14% | Population Healthy Nuclei (%) [3]: 75% and 71% | Population Hoechst High Intensity Objects (%) [3]: 0% | Population Membrane Permeable-Phenotype (%) [3]: 2% and 1% | Population Mitochondria Different-Phenotype (%) [3]: 3% and 2% | Population Mitotic Cells (%) [3]: 53% and 47% | Population Normal (%) [3]: 100% and 99% | Population Pyknosed Nuclei (%) [3]: 10% and 14% | Population Tubulin-Different-Phenotype (%) [3]: 15% and 14% | Total Cell Count [3]: 259 and 302 | Population Apoptotic (%) [4]: 48% and 45% | Population Fragmented Nuclei (%) [4]: 18% and 23% | Population Healthy Nuclei (%) [4]: 42% and 48% | Population Hoechst High Intensity Objects (%) [4]: 7% and 6% | Population Membrane Permeable-Phenotype (%) [4]: 2% and 1% | Population Mitochondria Different-Phenotype (%) [4]: 13% and 8% | Population Mitotic Cells (%) [4]: 51% and 54% | Population Normal (%) [4]: 92% and 93% | Population Pyknosed Nuclei (%) [4]: 39% and 28% | Population Tubulin-Different-Phenotype (%) [4]: 23% and 15% | Total Cell Count [4]: 228 and 250 | Population Apoptotic (%) [5]: 56% and 60% | Population Fragmented Nuclei (%) [5]: 27% and 18% | Population Healthy Nuclei (%) [5]: 67% and 71% | Population Hoechst High Intensity Objects (%) [5]: 0% | Population Membrane Permeable-Phenotype (%) [5]: 1% | Population Mitochondria Different-Phenotype (%) [5]: 1% and 3% | Population Mitotic Cells (%) [5]: 43% and 40% | Population Normal (%) [5]: 99% | Population Pyknosed Nuclei (%) [5]: 5% and 10% | Population Tubulin-Different-Phenotype (%) [5]: 18% and 17% | Total Cell Count [5]: 294 and 298 | Population Apoptotic (%) [6]: 67% and 55% | Population Fragmented Nuclei (%) [6]: 20% and 22% | Population Healthy Nuclei (%) [6]: 29% and 36% | Population Hoechst High Intensity Objects (%) [6]: 11% and 10% | Population Membrane Permeable-Phenotype (%) [6]: 7% and 2% | Population Mitochondria Different-Phenotype (%) [6]: 21% and 16% | Population Mitotic Cells (%) [6]: 32% and 44% | Population Normal (%) [6]: 88% and 89% | Population Pyknosed Nuclei (%) [6]: 49% and 40% | Population Tubulin-Different-Phenotype (%) [6]: 25% and 15% | Total Cell Count [6]: 194 and 215
